According to ChEMBL document CHEMBL4732269, “Design, Synthesis, and Biological Evaluation of Imidazopyridines as PD-1/PD-L1 Antagonists” (ACS Med Chem Lett, 2021):
Active and inactive are the calls of the source. The calls are words filed in the database; no cut-off is given here.

Legend:
Assay type in all cases: protein-complex assay
[1] = molecular target: T1, Programmed cell death protein 1/Programmed cell death 1 ligand 1 (Homo sapiens, UniProt Q15116+Q9NZQ7); experiment: Antagonist activity at PD1/PD-L1 (unknown origin) assessed as disruption of PD-1/PD-L1 complex by measuring PD-L1 dimerization at 50 uM measured after 2 hrs by HTRF assay
[2] = molecular target: T2, Programmed cell death protein 1/Programmed cell death 1 ligand 1 (Homo sapiens, UniProt Q9NZQ7); experiment: Antagonist activity at PD1/PD-L1 (unknown origin) assessed as disruption of PD-1/PD-L1 complex by measuring PD-L1 dimerization measured after 2 hrs by HTRF assay
Procedure, shortened: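 PD-1/PD-L1 binding measured by HTRF with a commercial kit following the kit protocol, at 20 μL final volume. Each compound was run as its own dilution series, and plates were incubated 2 h at RT before the TR-FRET read. Signals were background-subtracted on the negative control and normalized to the positive control. Averaged data were fitted with a normalized Hill equation to give the IC50.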

[3] = molecular target: T1, Programmed cell death protein 1/Programmed cell death 1 ligand 1; experiment: Antagonist activity at PD1/PD-L1 (unknown origin) assessed as disruption of PD-1/PD-L1 complex by measuring PD-L1 dimerization by 1H-NMR analysis; conditions: filed as antagonist
Procedure, shortened: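 PD-L1 was expressed in E. coli BL21 (DE3) as inclusion bodies, then refolded by drop-wise dilution into 0.1 M Tris pH 8.0, 1 M L-Arg HCl, 2 mM EDTA, and 0.25 mM each of oxidized and reduced glutathione. It was dialyzed against 10 mM Tris pH 8.0 with 20 mM NaCl. Final size-exclusion chromatography was run in PBS pH 7.4 for NMR.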

[4] = molecular target: T1, Programmed cell death protein 1/Programmed cell death 1 ligand 1; experiment: Antagonist activity at human PD1/PD-L1
[5] = molecular target: T2, Programmed cell death protein 1/Programmed cell death 1 ligand 1; experiment: Antagonist activity at human PD1/PD-L1 preincubated with PD-L1 for 1 hr followed by incubation with PD1 for 1 hr by ELISA
[6] = molecular target: T1, Programmed cell death protein 1/Programmed cell death 1 ligand 1; experiment: Antagonist activity at PD1/PD-L1 (unknown origin)

T2 sequence (Q15116 whole entry): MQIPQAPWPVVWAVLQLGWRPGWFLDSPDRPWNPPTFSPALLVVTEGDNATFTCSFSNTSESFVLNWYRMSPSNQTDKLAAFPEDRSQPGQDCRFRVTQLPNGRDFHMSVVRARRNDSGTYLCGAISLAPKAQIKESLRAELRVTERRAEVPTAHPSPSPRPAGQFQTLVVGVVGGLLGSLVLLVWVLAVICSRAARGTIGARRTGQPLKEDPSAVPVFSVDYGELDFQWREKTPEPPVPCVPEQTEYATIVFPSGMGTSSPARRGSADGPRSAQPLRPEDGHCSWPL
T2 sequence (Q9NZQ7 whole entry): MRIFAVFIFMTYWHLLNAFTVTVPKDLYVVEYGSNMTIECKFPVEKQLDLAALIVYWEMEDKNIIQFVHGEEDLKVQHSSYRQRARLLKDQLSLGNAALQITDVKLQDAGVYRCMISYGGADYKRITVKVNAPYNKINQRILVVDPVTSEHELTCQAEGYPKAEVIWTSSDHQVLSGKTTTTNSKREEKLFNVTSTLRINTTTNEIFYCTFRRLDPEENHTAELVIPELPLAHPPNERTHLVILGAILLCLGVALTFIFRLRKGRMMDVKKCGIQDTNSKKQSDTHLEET
T1 sequence (Q15116 whole entry): as the sequence (Q15116 whole entry) above
T1 sequence (Q9NZQ7 whole entry): as the sequence (Q9NZQ7 whole entry) above

For `Cc1c(COc2ccc3nc(CN)c(NCc4ccccc4)n3c2)cccc1-c1ccc2c(c1)OCCO2`, the Activity ([1]; filed as antagonist) was “Active” and the IC50 [2] was 22.9 µM.

For `Cc1c(COc2ccc3nc(CN)c(NCc4cccc(C#N)c4)n3c2)cccc1-c1ccc(F)cc1`, the Activity [1] was “inactive”.

`Cc1c(COc2ccc3nc(CN)c(NC(C)c4ccccc4)n3c2)cccc1-c1ccccc1` (stereo not drawn) was tested, and the Activity ([1]; filed as antagonist) was “Active”, the Activity [3] was “Active” and the IC50 [2] was 9.33 µM.

In the case of `Cc1c(COc2ccc3nc(CN)c(NCCc4ccccc4)n3c2)cccc1-c1ccccc1`, the Activity ([1]; filed as antagonist) is reported as “Active”, the Activity [3] is reported as “Active” and the IC50 [2] is reported as 16.8 µM.

`Cc1c(-c2ccccc2)cccc1-c1nc2c(s1)CNCC2` showed an IC50 [4] of at most 0.1 µM.

With `Cc1c(COc2ccc3nc(CN)c(NCc4ccccc4)n3c2)cccc1-c1ccccc1` the Activity ([1]; filed as antagonist) was “Active”, the Activity [3] was “Active” and the IC50 [2] was 10.2 µM.

`Cc1c(Oc2ccc3nc(CN)c(NCc4ccccc4)n3c2)cccc1-c1ccccc1` was tested, and the Activity ([1]; filed as antagonist) was “Active” and the Activity [3] was “Active”.

In the case of `Cc1cc2nc(CN)c(NCc3ccccc3)n2cc1OCc1cccc(-c2ccc3c(c2)OCCO3)c1C`, the Activity ([1]; filed as antagonist) is reported as “Active” and the IC50 [2] is reported as 1.83 µM.

`N#Cc1cncc(COc2cc(O[C@H]3CCc4c(-c5ccccc5F)cccc43)c(Cl)cc2CN2CC[C@@H](O)C2)c1` gave an IC50 [5] of under 0.1 µM.

In the case of `Cc1c(COc2ccc3nc([C@@H](N)CO)c(NCc4ccccc4)n3c2)cccc1-c1ccccc1`, the Activity [1] is reported as “inactive”.

For `Cc1c(COc2ccc3nc([C@H](N)CO)c(NCc4ccccc4)n3c2)cccc1-c1ccccc1`, the Activity [1] was “inactive”.

In the case of `Cc1c(COc2ccc3nc(CN)c(NCc4cccc(-c5nn[nH]n5)c4)n3c2)cccc1-c1ccc(F)cc1`, the Activity [1] is reported as “inactive”.

In the case of `CC(O)C(NC(=O)NC(CC(N)=O)c1nc(C(N)CO)no1)C(=O)O` (stereo not drawn), the IC50 [6] is reported as 5000 µM.

`Cc1c(COc2ccc3nc(CN)c(NCCc4ccccc4)n3c2)cccc1-c1ccc(F)cc1` was tested, and the Activity [1] was “inactive”.
